Experimental data published in ChEMBL document CHEMBL4325904 (Eur J Med Chem, 2019).
Activity calls are given as the source filed them. No cut-off for these calls is given here.

Experiments:
Histone deacetylase 2 = Histone deacetylase 2 (Homo sapiens, UniProt Q92769); assay: Inhibition of recombinant full length C-terminal GST-tagged human HDAC2 (1 to 488 residues) expressed in insect cells using RHK-K(Ac)-AMC as substrate by fluorimetric assay
Homo sapiens = species: Homo sapiens; assay: Selectivity ratio of IC50 for human HDAC9 to IC50 for recombinant N-terminal GST-tagged human HDAC6 (1 to 1215 residues)
[1] = molecular target: Histone deacetylase 3/Nuclear receptor corepressor 2 (HDAC3/NCoR2) (Homo sapiens, UniProt O15379); assay type: cell-based
Histone deacetylase 3/Nuclear receptor corepressor 2 (HDAC3/NCoR2), sequence (O15379 whole entry): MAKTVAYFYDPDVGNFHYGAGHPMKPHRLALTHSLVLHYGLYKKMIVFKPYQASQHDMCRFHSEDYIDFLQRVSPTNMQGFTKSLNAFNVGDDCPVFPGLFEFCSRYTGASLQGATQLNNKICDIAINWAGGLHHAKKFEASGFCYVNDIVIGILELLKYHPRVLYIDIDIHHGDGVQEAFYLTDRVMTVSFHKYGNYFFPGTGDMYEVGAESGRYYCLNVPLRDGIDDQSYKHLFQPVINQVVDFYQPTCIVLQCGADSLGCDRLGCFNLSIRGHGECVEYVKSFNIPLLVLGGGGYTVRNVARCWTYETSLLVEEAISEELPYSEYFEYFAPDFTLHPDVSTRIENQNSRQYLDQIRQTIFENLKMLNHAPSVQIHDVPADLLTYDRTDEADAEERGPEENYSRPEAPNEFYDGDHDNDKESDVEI
Histone deacetylase 3/Nuclear receptor corepressor 2 (HDAC3/NCoR2), sequence (Q9Y618 whole entry, further chain): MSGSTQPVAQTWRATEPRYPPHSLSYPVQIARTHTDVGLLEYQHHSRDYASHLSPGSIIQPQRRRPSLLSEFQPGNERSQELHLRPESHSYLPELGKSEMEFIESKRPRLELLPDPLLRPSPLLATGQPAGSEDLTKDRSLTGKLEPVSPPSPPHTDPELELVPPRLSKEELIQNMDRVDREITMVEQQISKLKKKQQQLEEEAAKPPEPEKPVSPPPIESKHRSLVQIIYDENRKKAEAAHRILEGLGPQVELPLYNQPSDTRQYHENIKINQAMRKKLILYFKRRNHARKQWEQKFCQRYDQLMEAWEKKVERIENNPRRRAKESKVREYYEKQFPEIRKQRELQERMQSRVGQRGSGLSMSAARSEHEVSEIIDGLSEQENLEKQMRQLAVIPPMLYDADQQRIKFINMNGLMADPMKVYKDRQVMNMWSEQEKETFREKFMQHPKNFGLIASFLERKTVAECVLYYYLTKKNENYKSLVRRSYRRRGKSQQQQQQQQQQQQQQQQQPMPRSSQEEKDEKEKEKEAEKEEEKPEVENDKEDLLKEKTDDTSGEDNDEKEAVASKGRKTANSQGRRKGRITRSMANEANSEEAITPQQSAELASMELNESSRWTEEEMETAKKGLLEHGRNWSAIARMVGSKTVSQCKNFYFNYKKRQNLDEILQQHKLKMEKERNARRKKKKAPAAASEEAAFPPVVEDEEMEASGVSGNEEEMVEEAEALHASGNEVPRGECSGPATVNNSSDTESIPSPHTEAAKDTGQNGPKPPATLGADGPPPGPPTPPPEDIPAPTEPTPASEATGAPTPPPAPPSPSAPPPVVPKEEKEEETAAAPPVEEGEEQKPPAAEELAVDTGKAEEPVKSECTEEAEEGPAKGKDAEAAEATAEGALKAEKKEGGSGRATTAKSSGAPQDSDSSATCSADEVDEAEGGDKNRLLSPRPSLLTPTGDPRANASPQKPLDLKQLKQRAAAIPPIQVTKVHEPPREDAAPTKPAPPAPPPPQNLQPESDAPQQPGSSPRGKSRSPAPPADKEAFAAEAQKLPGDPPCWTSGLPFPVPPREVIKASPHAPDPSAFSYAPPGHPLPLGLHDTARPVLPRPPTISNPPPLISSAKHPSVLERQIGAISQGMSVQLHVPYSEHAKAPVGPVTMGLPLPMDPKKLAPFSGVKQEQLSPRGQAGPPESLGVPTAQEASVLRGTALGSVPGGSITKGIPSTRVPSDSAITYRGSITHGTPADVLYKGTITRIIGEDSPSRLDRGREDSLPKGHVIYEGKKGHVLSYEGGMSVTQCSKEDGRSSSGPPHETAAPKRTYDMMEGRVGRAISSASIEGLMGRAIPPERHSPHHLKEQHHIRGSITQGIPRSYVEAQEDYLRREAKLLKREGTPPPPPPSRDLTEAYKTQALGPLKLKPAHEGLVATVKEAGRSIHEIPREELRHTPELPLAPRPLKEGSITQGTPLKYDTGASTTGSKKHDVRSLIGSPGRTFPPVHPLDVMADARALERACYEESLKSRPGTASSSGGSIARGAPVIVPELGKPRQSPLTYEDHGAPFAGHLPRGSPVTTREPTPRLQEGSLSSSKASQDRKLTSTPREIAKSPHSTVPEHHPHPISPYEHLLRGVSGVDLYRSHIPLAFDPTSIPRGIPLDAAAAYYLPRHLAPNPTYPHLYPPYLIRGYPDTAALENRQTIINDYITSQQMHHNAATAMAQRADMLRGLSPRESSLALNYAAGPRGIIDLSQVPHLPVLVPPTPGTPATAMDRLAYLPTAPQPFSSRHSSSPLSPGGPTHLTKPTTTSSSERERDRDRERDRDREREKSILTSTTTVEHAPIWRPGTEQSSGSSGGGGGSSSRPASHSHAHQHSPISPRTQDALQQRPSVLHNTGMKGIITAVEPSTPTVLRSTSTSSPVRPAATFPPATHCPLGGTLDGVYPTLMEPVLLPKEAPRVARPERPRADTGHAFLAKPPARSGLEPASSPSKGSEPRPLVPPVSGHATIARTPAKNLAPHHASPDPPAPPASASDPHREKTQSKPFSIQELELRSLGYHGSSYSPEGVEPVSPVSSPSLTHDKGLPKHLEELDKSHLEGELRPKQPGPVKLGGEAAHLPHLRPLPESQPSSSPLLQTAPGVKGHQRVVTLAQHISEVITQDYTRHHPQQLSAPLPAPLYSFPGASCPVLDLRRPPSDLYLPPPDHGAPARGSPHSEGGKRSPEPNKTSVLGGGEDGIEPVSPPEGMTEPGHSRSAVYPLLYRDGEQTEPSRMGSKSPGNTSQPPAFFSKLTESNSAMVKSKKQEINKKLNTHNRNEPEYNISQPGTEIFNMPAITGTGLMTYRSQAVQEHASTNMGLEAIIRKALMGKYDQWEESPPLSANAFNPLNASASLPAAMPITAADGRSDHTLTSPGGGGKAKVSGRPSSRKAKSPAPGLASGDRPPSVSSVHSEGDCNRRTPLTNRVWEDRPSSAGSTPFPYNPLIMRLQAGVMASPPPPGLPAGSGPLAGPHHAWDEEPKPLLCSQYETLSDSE

[2] = Drug uptake in zebrafish embryo vasculature at 1 to 20 uM administered from 24 to 50 hrs post fertilization for 24 hrs and measured after 72 hrs by fluorescence microscopic analysis; assay type: ADME, Danio rerio; conditions: in vivo
Procedure, shortened: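 Zebrafish embryos treated with 1, 10 or 20 µM from 24–50 hpf, with 0 µM controls; trunk and tail imaged at 72 hpf by fluorescence microscopy (λex 480 nm, λem 517 nm).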

A549 = assay: Induction of morphological changes in human A549 cells assessed as increase in protrusions of the membrane at 10 uM after 20 mins by naphthalimide/Lysotracker Deep Red dye-based inverted light fluorescence confocal microscopic analysis; assay type: functional, cell-based
Procedure, shortened: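 A549 cells exposed to compound at 10 µM for 20 minutes, then imaged by confocal microscopy (λex 405 nm, λem 460–560 nm); membrane protrusions (blebbing) recorded.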

Histone deacetylase 9 = Histone deacetylase 9 (Homo sapiens, UniProt Q9UKV0); assay: Inhibition of human HDAC9 using Boc-Lys(trifluoroacetyl)-AMC as substrate by fluorimetric assay
Histone deacetylase 9, sequence (Q9UKV0 whole entry, the tested form may be a part): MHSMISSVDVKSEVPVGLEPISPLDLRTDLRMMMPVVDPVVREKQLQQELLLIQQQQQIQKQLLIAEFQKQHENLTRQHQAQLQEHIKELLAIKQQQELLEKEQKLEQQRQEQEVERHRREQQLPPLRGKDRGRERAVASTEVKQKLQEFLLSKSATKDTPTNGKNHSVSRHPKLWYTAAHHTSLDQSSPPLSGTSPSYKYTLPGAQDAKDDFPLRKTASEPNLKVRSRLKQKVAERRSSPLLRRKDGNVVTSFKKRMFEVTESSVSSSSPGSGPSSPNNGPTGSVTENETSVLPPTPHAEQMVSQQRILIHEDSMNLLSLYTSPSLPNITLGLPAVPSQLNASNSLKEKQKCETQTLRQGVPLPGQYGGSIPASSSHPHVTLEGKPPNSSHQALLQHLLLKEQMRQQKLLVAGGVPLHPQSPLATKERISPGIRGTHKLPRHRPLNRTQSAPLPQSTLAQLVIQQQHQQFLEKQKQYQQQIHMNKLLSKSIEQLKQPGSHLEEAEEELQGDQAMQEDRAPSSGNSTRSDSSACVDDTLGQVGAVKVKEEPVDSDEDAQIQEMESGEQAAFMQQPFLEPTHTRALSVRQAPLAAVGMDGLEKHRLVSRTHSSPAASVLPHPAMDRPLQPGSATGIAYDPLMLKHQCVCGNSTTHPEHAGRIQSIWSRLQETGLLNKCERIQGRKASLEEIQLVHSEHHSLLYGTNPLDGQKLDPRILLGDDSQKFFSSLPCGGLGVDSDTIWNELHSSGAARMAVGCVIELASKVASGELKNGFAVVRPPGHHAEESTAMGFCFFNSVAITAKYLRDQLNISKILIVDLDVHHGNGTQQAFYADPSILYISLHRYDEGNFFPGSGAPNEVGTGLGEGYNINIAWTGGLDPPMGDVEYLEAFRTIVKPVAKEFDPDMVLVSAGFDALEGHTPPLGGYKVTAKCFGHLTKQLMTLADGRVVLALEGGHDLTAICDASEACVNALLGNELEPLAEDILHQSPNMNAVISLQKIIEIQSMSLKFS

Histone deacetylase 11 = molecular target: T1, Histone deacetylase 11 (Homo sapiens, UniProt Q96DB2); assay: Inhibition of recombinant C-terminal His-tagged human HDAC11 (1 to 347 residues) expressed in Baculovirus infected insect cells using RHKK-Ac as substrate by fluorimetric assay
T1 sequence (Q96DB2 whole entry): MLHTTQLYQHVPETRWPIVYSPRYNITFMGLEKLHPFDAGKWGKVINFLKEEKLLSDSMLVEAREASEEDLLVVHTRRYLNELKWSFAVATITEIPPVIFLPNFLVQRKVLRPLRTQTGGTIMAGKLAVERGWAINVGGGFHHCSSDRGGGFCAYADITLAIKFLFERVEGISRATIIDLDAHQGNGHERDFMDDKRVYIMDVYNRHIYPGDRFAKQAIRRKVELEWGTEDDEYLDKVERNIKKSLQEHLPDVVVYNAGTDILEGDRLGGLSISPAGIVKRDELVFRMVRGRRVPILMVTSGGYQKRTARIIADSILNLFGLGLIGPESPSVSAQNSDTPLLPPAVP

Kasumi 1 = assay: Potency index, ratio of scriptaid IC50 to test compound IC50 for human Kasumi-1 cells; assay type: functional

Histone deacetylase 2, sequence (Q92769 whole entry, the tested form may be a part): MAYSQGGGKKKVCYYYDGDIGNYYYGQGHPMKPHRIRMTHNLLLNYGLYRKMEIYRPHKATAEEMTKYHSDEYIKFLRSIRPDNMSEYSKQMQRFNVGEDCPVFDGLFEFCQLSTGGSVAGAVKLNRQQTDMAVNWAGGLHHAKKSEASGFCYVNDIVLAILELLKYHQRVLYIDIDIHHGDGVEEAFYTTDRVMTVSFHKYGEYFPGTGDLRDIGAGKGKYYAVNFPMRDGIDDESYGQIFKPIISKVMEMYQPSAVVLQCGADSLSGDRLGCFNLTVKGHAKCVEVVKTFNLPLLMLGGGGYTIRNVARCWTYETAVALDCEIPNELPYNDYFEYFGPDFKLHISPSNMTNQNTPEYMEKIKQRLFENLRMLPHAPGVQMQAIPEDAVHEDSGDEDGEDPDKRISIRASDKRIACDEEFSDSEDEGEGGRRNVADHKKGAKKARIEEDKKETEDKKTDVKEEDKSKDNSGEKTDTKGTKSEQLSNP

| IC50 (Histone deacetylase 2) [nM] | Ratio IC50 (Homo sapiens) | IC50 [1] [nM] | Drug uptake [2] | IC50 (Histone deacetylase 9) [nM] | IC50 (Histone deacetylase 11) [nM] | Compound | Activity (A549) | Ratio IC50 (Kasumi 1) |
| --- | --- | --- | --- | --- | --- | --- | --- | --- |
| 850 | > 2000 | 360 | Active | 9300 | 150 | O=C(CCCCCN1C(=O)c2cccc3c(NCc4ccccc4)ccc(c23)C1=O)NO | Active | – |
| 420 | > 2000 | 110 | Active | > 10000 | 80 | CCCNc1ccc2c3c(cccc13)C(=O)N(CCCCCC(=O)NO)C2=O | – | 5 |
